# An excerpt weighted towards active compounds, which were near 1.3% of everything screened.
# JMJD2C inh = human JMJD2C demethylase inhibition | Q9H3R0 | GST-JMJD2C(1-420) H3K9me3 demethylation, DELFIA europium | inhibition, % at 2.35 µM | 0.069% of 330,000 active | AID 2099;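 active = more than half of a compound's replicate wells show inhibition beyond 50%, single wells judged on their own value; inconclusive = some, but no more than half, of replicates pass 50% inhibition; inactive = no replicate passes 50% inhibition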;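 note: signal counts dimethyl H3K9 product captured on neutravidin plate; 0% = median of DMSO wells and 100% = 0.3 times that DMSO median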
# procasp7 counter = counter-screen: procaspase-7 (human) activation; P55210; recombinant procaspase-7, Ac-DEVD-pNA absorbance 405 nm; D23A/D198A/D206A triple mutant, cannot self-cleave; scale: DMSO 0, 5 µM enzyme 100; activation, % at 8.5 µM; 0.093% of 330,000 active; AID 463210;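 active = percent activation above the screen-wide mean plus 3 SD, cut at about 25% in these data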
#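 Material: Procaspase-7 triple mutant (PC-7 D3A) | Quantity: 2 µM procaspase-7 mutant as dispensed | Reagent: DEVD-pNA substrate | Times: 1 h preincubation, 2 h reaction | Technique: 405 nm absorbance of p-nitroaniline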
# GRK2 aptamer HTS = blocks RNA aptamer binding to human GRK2; 0.59% of 330,000 active; P25098; inhibition of aptamer binding, % at 10 µM; AID 488847; bead flow cytometry, FAM-aptamer displacement from GRK2;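 active = inhibition of aptamer binding above 40%, roughly 3 SD of noise, on plates passing a quality check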;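 note: median bead fluorescence of bound FAM aptamer so fluorescent compounds give negative values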
# Lipid droplet = hepatic lipid droplet formation modulation; AML12 mouse hepatocytes, oleate lipid droplets, BODIPY imaging; AID 1656; inhibition, % at 6.5 µM; 0.4% of 240,000 active;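 active = lipid droplet intensity inhibited by at least 50%, with more than 500 cells counted; inconclusive = wells with under 300 cells, treated as cytotoxic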
#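 Assay system: AML12 mouse liver cells | Compound: 6.5 µM single-point dosing | Schedule: Overnight exposure | Technique: Fluorescence imaging, 20x objective, two fields per well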
# VLA-4 inh = inhibition in a human VLA-4 binding assay. P13612. VLA-4 expressing cells, ligand binding flow cytometry. inhibition, % (about 7 µM as worked out from the volumes in the protocol). 0.2% of 330,000 active; in the data active = inhibition above about 50%
# procasp3 activ = activates human procaspase-3. P42574. activation, % at 8.5 µM. recombinant procaspase-3 D3A, Ac-DEVD-pNA absorbance 405 nm. AID 463141. 0.11% of 330,000 active;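 active = activation above the mean of all tested compounds plus 3 SD, cut at about 21% in these data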;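 note: 0% = DMSO alone and 100% = DMSO wells spiked with extra 5 µM PC-3 D3A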
#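 Test system: Procaspase-3 D3A mutant, all three cleavage aspartates alanine | Dosing: Single dose, 8.5 µM nominal compound, 0.8% DMSO | Schedule: 1 h preincubation, 2 h reaction | Technique: 405 nm absorbance of p-nitroaniline, reads at 0 and 120 min | Repeats: One well per compound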
# GRK2 CP1 = human GRK2 inhibition confirmation, cherry pick 1; shares compounds with GRK2 aptamer HTS; bead-bound GRK2, FAM-aptamer displacement, flow cytometry; aptamer displacement, % at 10 µM; 4% of 2,000 active; AID 504451;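 active = aptamer displacement above 40%, near three times the noise of non-fluorescent compounds, on plates passing quality checks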;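 note: negative values mostly reflect intrinsic compound fluorescence rather than true enhancement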
# Aptamer quench SP = quenches fluorescent RNA aptamer, GRK2 hit artifact; shares compounds with GRK2 aptamer HTS; Carboxyfluorescein RNA aptamer on beads, flow cytometry quenching; active compounds read low; fluorescence response (% of DMSO), % at 10 µM; 2,000 tested, under 10 active; AID 504580;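 active = compounds that quench the bead-bound fluorescent RNA probe, cutting fluorescence to under half of the solvent control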;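 note: counterscreen run without GRK2 so only probe quenching by compound is measured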
# GRK2 confirm 2 = confirmation of human GRK2 inhibitors binding RNA aptamer site; shares compounds with GRK2 aptamer HTS; bead-bound GRK2, FAM-aptamer displacement, flow cytometry; inhibition of aptamer binding, % at 10 µM; 360 tested, under 10 active;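 active = inhibition of aptamer binding above 40%, about triple the noise seen with nonglowing compounds, on plates passing quality control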;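 note: negative values mostly come from compounds that fluoresce themselves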
# FAM quench CP2 = counter-screen for GRK2 binding hits: quenchers of fluorescent RNA aptamer | shares compounds with GRK2 aptamer HTS | carboxyfluorescein RNA aptamer beads, flow cytometry quenching; active compounds read low | fluorescence response vs DMSO, % at 10 µM | AID 588494 | 360 tested, under 10 active;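 active = response vs DMSO under 50%, meaning signal dropped by over half, treated as fluorescence quencher; inconclusive = no clear call, values can overlap the other calls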;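 note: labelled aptamer on streptavidin beads without GRK2 as a quench counter-screen; 100% = bead fluorescence of DMSO wells and lower means quenching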
# * marks the source's active call; other numbers are inactive results; ? = inconclusive; · = no result shown.
SMILES,JMJD2C inh,procasp7 counter,GRK2 aptamer HTS,Lipid droplet,VLA-4 inh,procasp3 activ,GRK2 CP1,Aptamer quench SP,others
COc1ccc(CN(C(=O)c2snc(C(N)=O)c2N)C(C(=O)NC2CCCC2)c2ccco2)cc1 (stereo unspecified),20,0,0,-11,-7,1,·,·,
COc1ccc(CC(=O)N/N=C(\C)c2cccs2)cc1OC,8,·,0,-4,13,·,·,·,
O=C(COC(=O)Cc1ccc(Cl)c(Cl)c1)NCc1ccco1,-2,2,0,·,-3,1,-3,101,
Cc1ccnc(NS(=O)(=O)c2ccccc2)n1,1,1,4,3,19,-4,·,·,
O=C(COc1ccc(/C=N/NC(=O)c2ccncc2)cc1)Nc1ccccc1,-17,10,95*,-24,3,4,-3,100,
O=C(NCc1cccnc1)C1CCCN(Cc2cnn(-c3ccccc3)c2-n2cccc2)C1 (stereo unspecified),4,7,0,-5,14,0,-1,103,
Cc1cc(C)c2c(c1)C1(OCCO1)C(=O)N2,-10,-2,18,·,4,9,1,103,
Cn1nnnc1SCCNC(=O)C1CCC(=O)N(CCc2cccc(F)c2)C1 (stereo unspecified),4,3,7,8,-2,-4,·,·,
Cn1c(C(=O)N2CCCC(C(=O)NCc3cccs3)C2)cc2sccc21 (stereo unspecified),1,2,0,5,7,0,·,·,
COC(=O)c1ccc(C23CC4(C2)[C@H](CN(CC2CCCCC2)[C@@H]4c2ccccc2)C3c2ccc(Cl)nc2)cc1 (stereo partly specified),2,10,2,-3,0,14,·,·,
CC1(c2cccc(Br)c2)NC(=O)N(CC(=O)Nc2cccnc2Cl)C1=O (stereo unspecified),2,-6,0,-1,0,-3,·,·,
CNC(=O)NC(=O)CSc1nnc(-c2ccco2)n1-c1ccccc1,-10,·,0,10,3,·,·,·,
Cc1ccc(-c2nn3c(C)nnc3c3ccccc23)cc1S(=O)(=O)NC(C)(C)CO,5,6,10,5,-8,-3,·,·,
CCc1c(C)nc2ncnn2c1N1CCCC(C(=O)NCc2cccs2)C1 (stereo unspecified),3,8,51*,-4,-1,5,0,99,
Cc1cccc(NC(=O)CSCC(=O)N(C)CC(=O)Nc2cccc(F)c2)c1,-6,8,2,·,5,7,·,·,
CCN(CC)CCOC(=O)C1(c2ccccc2)CCCC1,12,4,69*,-4,-1,4,0,99,
COc1ccc(C(=O)N[C@H](C(=O)OCc2nc3ccsc3c(=O)[nH]2)C(C)C)cc1,3,-3,0,·,0,-8,·,·,
Cc1ccc(NC(=O)CCCc2nc3ccccc3s2)c(O)c1,5,-3,2,-10,7,1,·,·,
Cc1ccc(C)c(NC(=O)CCN2C(=O)C3CC=CCC3C2=O)c1 (stereo unspecified),0,6,68*,·,36,9,1,97,
Cc1ccc(CCNC(=O)CC(C)CC2=NS(=O)(=O)c3ccccc3N2)cc1 (stereo unspecified),0,-3,65*,-16,14,3,-3,95,
COC(=O)c1ccc(S(=O)(=O)NCc2ccco2)o1,-1,-6,47*,13,-4,-1,0,102,
O=c1sc2ccccc2n1Cc1ccccc1,-8,3,85*,-9,5,11,-1,95,
O=c1[nH]c2ccccc2nc1/C=C/c1ccccc1,17,-2,52*,20,-9,-2,2,100,
O=C(CN1CCN(c2ccc(O)cc2)CC1)Nc1ccc(S(=O)(=O)N2CCCC2)cc1,-5,-11,0,·,-4,-9,·,·,
COc1ccccc1CNC(=O)c1ccncc1,5,-10,0,·,4,0,·,·,
SMILES,JMJD2C inh,procasp7 counter,GRK2 aptamer HTS,Lipid droplet,VLA-4 inh,procasp3 activ,GRK2 CP1,Aptamer quench SP,others
Cc1ccc(C(=O)OCc2c(C)noc2C)cc1NC(=O)c1ccco1,9,3,1,-8,-7,-2,-2,96,
NS(=O)(=O)c1ccc(CCNC(=O)c2ccc(Cl)c(S(=O)(=O)NCc3ccco3)c2)cc1,5,-4,0,·,3,6,·,·,
Cn1c(-c2ccc3nc(N)sc3c2)nc2cc(N)ccc21,-7,-3,52*,-10,-9,3,4,96,
CCNc1ccc(N=Nc2c(C)n(C)n(-c3ccccc3)c2=O)cc1,0,-12,4,-31,8,-3,·,·,
O=c1oc2cc(O)ccc2cc1-c1ccccc1,2,20,2,-19,0,19,·,·,
COc1cc2c(cc1Cl)C(=O)C(F)(c1ccccc1)C(=O)N2 (stereo unspecified),-2,-10,0,-4,9,3,·,·,
CCOC(=O)C1(CCc2ccccc2)CCN(C(=O)CN2C(=O)CSC2=O)CC1,2,3,92*,-1,-4,1,-5,99,
O=C1NC(=S)S/C1=C\c1ccc(SCc2ccco2)o1,0,-33,0,15,-21,-31,·,·,
O=C(C[C@@H]1C/C=C\C[C@@H](NC(=O)OCC2c3ccccc3-c3ccccc32)C(=O)OCCNC1=O)N[C@@H](CO)Cc1ccccc1,0,-3,0,·,30,1,·,·,
Cc1csc(NC(=O)CSC2=NS(=O)(=O)c3ccccc3N2)n1,-8,-4,1,·,-4,13,·,·,
CCN1CCN(CC(=O)N2N=CCC2c2ccccc2)CC1 (stereo unspecified),-2,6,100*,26,8,3,0,100,
NC(=O)C1CCN(CC(=O)N2c3ccccc3CCc3ccccc32)CC1,5,6,32,-1,12,-3,-1,98,

# Screening results as filed in PubChem BioAssay.
